# Test results: paper PMC3147223 (Journal of biomedical materials research. Part A, 2009)
# Where no end group is shown, it is not given here.
# Columns and labels:
# Human pulmonary ECs = assay: Competitive platelet-EC static adhesion assay: EC adhesion; type: cell-based; conditions: washed suspension of 190 EC/μl and 50,000 platelet/μl, 30 min, 37°C, n=3, FN=1
# Procedure, shortened: (§1)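 Passage-7 ECs were detached (Cellstripper, 30 min) and mixed in 1% BSA with washed platelets (citrated donor blood; PRP pelleted, EDTA-PBS wash), plus 2 mM CaCl2 and 1 mM MgCl2 final. Surfaces (FSP adsorbed 24 h on fluorosilane monolayers, or FN-coated glass) were pre-blocked with 2% BSA for 30 min. Samples were PFA-fixed and stained with FITC anti-CD41a, phalloidin and DAPI. 14–33 epifluorescent fields/surface were analysed; two-sample t-test.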
# platelets = assay: Competitive platelet-EC static adhesion assay: platelet adhesion; type: cell-based, human; conditions: washed suspension of 190 EC/μl and 50,000 platelet/μl, 30 min, 37°C, n=3, FN=1
# Procedure, shortened: as §1
Substance,EC adhesion (EC population) normalized to FN (Human pulmonary ECs),"Platelet surface coverage normalized to FN, platelet-EC suspension (platelets)"
GSSS-*CRRETAWAC* (disulfide) [cRRE FSP],0.93,–
GSSSRGD [RGD FSP],0.99,1.99
cyclic(RGDfE)-SSSK (head to tail) [cRGD FSP],1.05,2.66
